One compound from ChEMBL document CHEMBL2429791, “Preparation of asymmetric urea derivatives that target prostate-specific membrane antigen for SPECT imaging” (J Med Chem, 2013) can be followed below.

Series [1] deals with Kidney. As to the kind of experiment: Biodistribution in kidney of C.B.-17/Icr +/+ Jcl mouse xenografted with human LNCAP and PC3 cells at 25.9 MBq, iv after 30 mins in presence of 2-PMPA. Type of series: ADME, organism-based. As to conditions: in vivo, 0.5 h; call rule not given here. The procedure, abridged:
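Blocking study: ¹²⁵I-labelled tracer coinjected iv by tail vein with 2-PMPA (50 mg/kg) in LNCaP/PC-3 xenograft-bearing mice (22–24 g). Mice decapitated 30 min after injection; tissues weighed and counted; uptake as %ID/g.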

Series [2] relates to Nucleic Acid. As to the kind of experiment: Ratio of drug level in human PC3 cells xenografted in C.B.-17/Icr +/+ Jcl mouse to muscle of C.B.-17/Icr +/+ Jcl mouse xenografted with human LNCAP and PC3 cells at 25.9 MBq, iv after 6 hrs. Type of series: ADME, organism-based. As to conditions: in vivo. The procedure, abridged:
(§1)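 Mice (22–24 g) carried PC-3 (right shoulder) and LNCaP (left shoulder) tumors, raised by injecting 1–5 × 10⁶ cells in 1:1 PBS/Matrigel and used at about 5–10 mm diameter. [¹²⁵I]-tracer was given via the tail vein, n=4 per time point, and mice were decapitated at 2 min, 30 min, 1, 3 or 6 h. Tissues were weighed and γ-counted as %ID/g. Tumor/blood and tumor/muscle ratios were taken from %ID/g, mean ± SD.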
In general terms: A xenograft is tissue or cells of one species grown in another, often human tumour cells in immunodeficient mice.

Series [3] in a line: Ratio of drug level in human PC3 cells xenografted in C.B.-17/Icr +/+ Jcl mouse to blood of C.B.-17/Icr +/+ Jcl mouse xenografted with human LNCAP and PC3 cells at 25.9 MBq, iv after 6 hrs. Type of series: ADME, organism-based. As to conditions: PC3 tumour xenograft relative to blood. The essentials: as §1
The subject of series [4] is Thyroid gland. Description: Biodistribution in thyroid of C.B.-17/Icr +/+ Jcl mouse xenografted with human LNCAP and PC3 cells at 25.9 MBq, iv after 6 hrs. Type of series: ADME, organism-based. As to conditions: in vivo. The essentials: (§2)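 Radioiodinated (¹²⁵I) tracer given by tail-vein injection to mice bearing LNCaP (left shoulder) and PC-3 (right shoulder) xenografts, 22–24 g, grown to about 5–10 mm. Groups of n=4 were decapitated at 2 min, 30 min, 1 h, 3 h or 6 h. Tissues were weighed and counted, and uptake was expressed as %ID/g (mean ± SD).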

The test system of series [5] is Heart. As to the kind of experiment: Biodistribution in heart of C.B.-17/Icr +/+ Jcl mouse xenografted with human LNCAP and PC3 cells at 25.9 MBq, iv after 6 hrs. Type of series: ADME, organism-based. As to conditions: in vivo. The essentials: (§3)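 ¹²⁵I-labelled tracer given iv by tail vein to mice (22–24 g) bearing LNCaP (left shoulder) and PC-3 (right shoulder) xenografts of about 5–10 mm, grown from 1–5 × 10⁶ cells in 1:1 Matrigel. n=4 per time point; decapitated at 2 min, 30 min, 1, 3, 6 h. Tissues weighed and counted; uptake as %ID/g, mean ± SD.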

The subject of series [6] is Liver. Description: Biodistribution in liver of C.B.-17/Icr […] Jcl mouse xenografted with human LNCAP and PC3 cells at 25.9 MBq, iv after 6 hrs. In kind it is ADME, organism-based. As to conditions: in vivo. The procedure, abridged: as §3
Series [7] is described as follows: Ratio of drug level in human LNCAP cells xenografted in C.B.-17/Icr +/+ Jcl mouse to blood of C.B.-17/Icr +/+ Jcl mouse xenografted with human LNCAP and PC3 cells at 25.9 MBq, iv after 3 hrs. In kind it is ADME, organism-based. As to conditions: LNCAP tumour xenograft relative to blood. The procedure, abridged: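 Tumor-to-blood and tumor-to-muscle ratios were calculated from %ID/g values in ¹²⁵I-tracer biodistribution in LNCaP/PC-3 xenografted mice. Tail-vein dosing, n=4 per time point, sacrifice at 2 min, 30 min, 1, 3 or 6 h.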

The subject of series [8] is Heart. As to the kind of experiment: Biodistribution in heart of C.B.-17/Icr +/+ Jcl mouse xenografted with human LNCAP and PC3 cells at 25.9 MBq, iv after 3 hrs. Type of series: ADME, organism-based. As to conditions: in vivo. The procedure, abridged:
as §3

The subject of series [9] is Intestine. As to the kind of experiment: Biodistribution in intestine of C.B.-17/Icr +/+ Jcl mouse xenografted with human LNCAP and PC3 cells at 25.9 MBq, iv after 3 hrs. Type of series: ADME, organism-based. As to conditions: in vivo. The procedure, abridged: as §3
Series [10] relates to Nucleic Acid. As to the kind of experiment: Ratio of drug level in human PC3 cells xenografted in C.B.-17/Icr +/+ Jcl mouse to muscle of C.B.-17/Icr +/+ Jcl mouse xenografted with human LNCAP and PC3 cells at 25.9 MBq, iv after 1 hr. Type of series: ADME, organism-based. As to conditions: in vivo. The essentials:
as §1

Series [11] relates to Nucleic Acid. As to the kind of experiment: Ratio of drug level in human LNCAP cells to human PC3 cells xenografted in C.B.-17/Icr […] Jcl mouse at 25.9 MBq, iv after 1 hr. Type of series: ADME, organism-based. As to conditions: in vivo.
The subject of series [12] is PC-3. As to the kind of experiment: Biodistribution in PC3 cells in C.B.-17/Icr +/+ Jcl mouse xenografted with human LNCAP and PC3 cells at 25.9 MBq, iv after 1 hr. In kind it is ADME, organism-based. As to conditions: in vivo. The procedure, abridged:
as §3

For series [13], the system named is Muscle tissue. Description: Biodistribution in muscle of C.B.-17/Icr +/+ Jcl mouse xenografted with human LNCAP and PC3 cells at 25.9 MBq, iv after 1 hr. In kind it is ADME, organism-based. As to conditions: in vivo. The essentials: as §2
Series [14] concerns Intestine. As to the kind of experiment: Biodistribution in intestine of C.B.-17/Icr +/+ Jcl mouse xenografted with human LNCAP and PC3 cells at 25.9 MBq, iv after 1 hr. In kind it is ADME, organism-based. As to conditions: in vivo. The essentials: as §3
Series [15] has as its system Blood. As to the kind of experiment: Biodistribution in blood of C.B.-17/Icr +/+ Jcl mouse xenografted with human LNCAP and PC3 cells at 25.9 MBq, iv after 1 hr. In kind it is ADME, organism-based. As to conditions: in vivo. The procedure, abridged: as §3
The test system of series [16] is Thyroid gland. Description: Biodistribution in thyroid of C.B.-17/Icr +/+ Jcl mouse xenografted with human LNCAP and PC3 cells at 25.9 MBq, iv after 30 mins. Type of series: ADME, organism-based. As to conditions: in vivo, 0.5 h. The procedure, abridged: as §2
The subject of series [17] is Spleen. Description: Biodistribution in spleen of C.B.-17/Icr scid/scid Jcl mouse xenografted with human LNCAP and PC3 cells at 25.9 MBq, iv after 30 mins in presence of 2-PMPA. Type of series: ADME, organism-based. As to conditions: in vivo, 0.5 h. The procedure, abridged: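 Blocking study: the ¹²⁵I tracer was coinjected via the tail vein with 2-PMPA (50 mg/kg) into LNCaP/PC-3 tumor-bearing mice, 22–24 g. Mice were decapitated 30 min after injection. Tissues were weighed and counted, giving %ID/g.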

For series [18], the system named is Muscle tissue. Description: Biodistribution in muscle of C.B.-17/Icr +/+ Jcl mouse xenografted with human LNCAP and PC3 cells at 25.9 MBq, iv after 30 mins. In kind it is ADME, organism-based. As to conditions: in vivo, 0.5 h. The procedure, abridged: as §2
In series [19] the test system is Kidney. As to the kind of experiment: Biodistribution in kidney of C.B.-17/Icr +/+ Jcl mouse xenografted with human LNCAP and PC3 cells at 25.9 MBq, iv after 30 mins. As to conditions: in vivo, 0.5 h. Type of series: ADME, organism-based. The essentials: as §3
Series [20] relates to Nucleic Acid. As to the kind of experiment: Ratio of drug level in human PC3 cells xenografted in C.B.-17/Icr +/+ Jcl mouse to muscle of C.B.-17/Icr +/+ Jcl mouse xenografted with human LNCAP and PC3 cells at 25.9 MBq, iv after 2 mins. As to conditions: in vivo. In kind it is ADME, organism-based. The essentials:
as §1

For series [21], the system named is Nucleic Acid. Description: Ratio of drug level in human LNCAP cells to human PC3 cells xenografted in C.B.-17/Icr […] Jcl mouse at 25.9 MBq, iv after 2 mins. Type of series: ADME, organism-based. As to conditions: in vivo.
For series [22], the system named is Kidney. As to the kind of experiment: Biodistribution in kidney of C.B.-17/Icr […] Jcl mouse xenografted with human LNCAP and PC3 cells at 25.9 MBq, iv after 2 mins. In kind it is ADME, organism-based. As to conditions: in vivo. The procedure, abridged:
as §3

The test system of series [23] is Serum. Description: Drug degradation in C.B.-17/Icr +/+ Jcl mouse serum after 18 hrs. In kind it is ADME, cell-free. The essentials:
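Serum came from heart blood of isoflurane-anesthetized male C.B.-17/Icr +/+ mice (20–22 g), centrifuged at 1,500 × g and stored at −80 °C. ¹²⁵I tracer was incubated in serum at 37 °C, then methanol was added. The sample was centrifuged at 5,000 × g, passed through a 0.45 μm filter, and analyzed by radio-HPLC for intact tracer versus degradation peaks.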

Regarding `O=C(O)CC[C@H](NC(=O)N[C@@H](CSC1CC(=O)N(CCCC[C@H](NC(=O)CNC(=O)c2cccc([125I])c2)C(=O)O)C1=O)C(=O)O)C(=O)O` (stereo partly drawn), the Drug uptake entry in series [1] was “Not Active”; in series [4], 0.02 %ID; in [5], 0.4 % ID/g; in [6], 4.5 % ID/g; in series [8], 0.7 % ID/g; in series [9], 5.8 % ID/g. In addition, the Drug uptake in [12] is given as 0.7 % ID/g; in series [13], 0.5 % ID/g; in [14], 16.5 % ID/g; in series [15] it was 1 % ID/g; in series [16], 0 %ID; in series [17], “Not Active”. The Drug uptake in series [18] was 0.6 % ID/g; in series [19] it was 88.8 % ID/g; in series [22], 68.1 % ID/g. The Ratio in series [2] is 2.1; in series [10] it was 1.6; in series [11], 9.6; in [20] it was 1.9; in [21] it was 1.5. Also, the Kp (as a rule, tissue or fluid exposure divided by exposure in the circulation) at 6 h in [3] came out at 0.4. In addition, in series [7], the Kp at 3 h was determined as 13.8. The Stability entry in series [23] is given as “Unstable”.
